Assay results from ChEMBL document CHEMBL3861955, “Pepluane and Paraliane Diterpenoids from Euphorbia peplus with Potential Anti-inflammatory Activity” (J Nat Prod, 2016).
Residues, ends and D or L forms follow the SMILES beside them. *: point of attachment. Cbz = O=C(OCc1ccccc1)*

Experiments:
[1] = Antiinflammatory activity in mouse RAW264.7 cells assessed as inhibition of LPS-induced nitric oxide production after 18 hrs by Griess assay; format: functional, cell-based; conditions: RAW264.7, 18 h
Outline: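 RAW264.7 cells seeded at 2 × 10^5 cells/well in RPMI-1640 and preincubated 24 h. Compounds added as serial dilutions from a top concentration of 100 μM, then LPS (1 μg/mL) stimulation for 18 h. Supernatant nitrite measured with Griess reagent after 5 min incubation, absorbance at 550 nm; proteasome inhibitor MG-132 used as positive control.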

Mus musculus = species: Mus musculus; experiment: Cytotoxicity against mouse RAW264.7 cells assessed as decrease in cell viability by MTT assay; format: toxicity, cell-based
Outline: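 Viability measured by MTT, run alongside the LPS/NO assay in the same RAW264.7 cultures: 2 × 10^5 cells/well in RPMI-1640, 24 h preincubation, compound serial dilutions up to 100 μM, then LPS (1 μg/mL) for 18 h. Absorbance read at 595 nm.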

IC50 [1] [µM] | Structure (SMILES) | Activity (Mus musculus)
47.5 | CC(=O)O[C@@H]1[C@H]2[C@@H](OC(=O)c3ccccc3)[C@@H](C)C[C@]2(O)[C@H](OC(C)=O)[C@@]2(C)[C@@H]3C[C@@](C)(OC(C)=O)CC(=O)[C@]3(OC(C)=O)C[C@@]12C | Non-Toxic
> 50 | CC(=O)O[C@H]1C[C@](C)(O)C[C@@H]2[C@@]1(OC(C)=O)C[C@@]1(C)[C@H](OC(C)=O)[C@H]3[C@@H](O)[C@@H](C)C[C@]3(O)[C@H](OC(C)=O)[C@@]21C | Non-Toxic
> 50 | CC(=O)O[C@H]1C[C@](C)(O)C[C@@H]2[C@@]1(OC(C)=O)C[C@@]1(C)[C@H](OC(C)=O)[C@H]3[C@@H](OC(=O)c4ccccc4)[C@@H](C)C[C@]3(O)[C@H](OC(C)=O)[C@@]21C | Non-Toxic
> 50 | CC(=O)O[C@@H]1[C@H]2[C@@H](OC(=O)c3ccccc3)[C@@H](C)C[C@]2(O)[C@H](OC(C)=O)[C@@]2(C)[C@@H]3C[C@@](C)(O)C[C@H](O)[C@]3(OC(C)=O)C[C@@]12C | Non-Toxic
> 50 | CC(=O)OC[C@@]12C[C@@]3(OC(C)=O)C(=O)C=C(C)C[C@H]3[C@]1(C)[C@@H](OC(C)=O)[C@@]1(O)C[C@H](C)[C@H](OC(=O)c3ccccc3)[C@@H]1[C@H]2OC(C)=O | Non-Toxic
0.18 | CC(C)C[C@@H](C=O)NC(=O)[C@H](CC(C)C)NC(=O)[C@H](CC(C)C)NC(=O)OCc1ccccc1 [MG-132] (Cbz-Leu-Leu-Leu-aldehyde) | 
36.6 | CC(=O)O[C@@H]1[C@H]2[C@@H](OC(=O)c3ccccc3)[C@@H](C)C[C@]2(O)[C@H](OC(C)=O)[C@@]2(C)[C@@H]3CC(C)=CC(=O)[C@]3(OC(C)=O)C[C@@]12C | Non-Toxic
43.2 | CC(=O)O[C@@H]1[C@H]2[C@@H](OC(=O)c3ccccc3)[C@@H](C)C[C@]2(O)[C@H](OC(C)=O)[C@@]2(C)[C@@H]3CC(C)(C)C(=O)[C@]3(O)C[C@@]12C | Non-Toxic
> 50 | CC(=O)O[C@H]1C[C@](C)(O)C[C@@H]2[C@@]1(O)C[C@@]1(C)[C@H](OC(C)=O)[C@H]3[C@@H](OC(=O)c4ccccc4)[C@@H](C)C[C@]3(O)[C@H](OC(C)=O)[C@@]21C | Non-Toxic
> 50 | CC(=O)OC[C@@]12C[C@@]3(OC(C)=O)C(=O)C(C)(C)C[C@H]3[C@]1(C)[C@@H](OC(C)=O)[C@@]1(O)C[C@H](C)[C@H](OC(=O)c3ccccc3)[C@@H]1[C@H]2OC(C)=O | Non-Toxic
> 50 | CC(=O)O[C@@H]1[C@H]2[C@@H](OC(=O)c3ccccc3)[C@@H](C)C[C@]2(O)[C@H](OC(C)=O)[C@@]2(C)[C@@H]3C[C@@](C)(OC(C)=O)C[C@H](O)[C@]3(OC(C)=O)C[C@@]12C | Non-Toxic
29.9 | CC(=O)O[C@@H]1[C@H]2[C@@H](OC(=O)c3ccccc3)[C@@H](C)C[C@]2(O)[C@H](OC(C)=O)[C@@]2(C)[C@@H]3CC(C)(C)C(=O)[C@]3(OC(C)=O)C[C@@]12C | Non-Toxic
> 50 | CC(=O)O[C@H]1C[C@](C)(O)C[C@@H]2[C@@]1(OC(C)=O)C[C@@]1(C)[C@H](OC(C)=O)[C@H]3[C@@H](OC(=O)c4ccccc4)[C@@H](C)[C@@H](OC(C)=O)[C@]3(O)[C@H](OC(C)=O)[C@@]21C | Non-Toxic
33.7 | CC(=O)O[C@@H]1[C@H]2[C@@H](OC(=O)c3ccccc3)[C@@H](C)C[C@]2(O)[C@H](OC(C)=O)[C@@]2(C)[C@@H]3CC(C)(C)C(=O)[C@@H]3C[C@@]12C | Non-Toxic
38.3 | CC(=O)O[C@@H]1[C@H]2[C@@H](OC(=O)c3ccccc3)[C@@H](C)C[C@]2(O)C(=O)[C@@]2(C)[C@@H]3CC(C)(C)C(=O)[C@@H]3C[C@@]12C | Non-Toxic
37.1 | CC(=O)O[C@H]1C[C@](C)(OC(C)=O)C[C@@H]2[C@@]1(OC(C)=O)C[C@@]1(C)[C@H](OC(C)=O)[C@H]3[C@@H](OC(=O)c4ccccc4)[C@@H](C)C[C@]3(O)[C@H](OC(C)=O)[C@@]21C | Non-Toxic
> 50 | CC(=O)O[C@@H]1[C@H]2[C@@H](OC(=O)c3ccccc3)[C@@H](C)C[C@]2(O)[C@H](OC(C)=O)[C@@]2(C)[C@@H]3C[C@@](C)(O)CC(=O)[C@]3(OC(C)=O)C[C@@]12C | Non-Toxic
> 50 | CC(=O)O[C@@H]1[C@H]2[C@@H](OC(=O)c3ccccc3)[C@@H](C)C[C@]2(O)[C@H](OC(C)=O)[C@@]2(C)[C@@H]3C[C@](C)(O)CC(=O)[C@]3(OC(C)=O)C[C@@]12C | Non-Toxic
